Source: PubChem (several laboratories)
Only some compounds are listed: those with a hit (about 1.8% of all), similar ones and a draw of the others.
MT1-MMP act inh: blocks activation of human MT1-MMP; P50281; HT1080 RFP-PRO-GFP cells, GFP/RFP ratio fluorescence, overnight; percent of plate control window, DMSO zero; GFP/RFP ratio change, % at 20 µM; hit rate 0.061% among 360,000;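 active = GFP/RFP ratio change of at least 30% with cell ATP level not reduced by more than half and red fluorescence within 50% of control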
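Material – HT1080 RFP-PRO-GFP cells · Control set – DMSO wells and RFP-L50D-GFP cells · Incubation – overnight cell settling, then overnight compound exposure, 37 °C, 5% CO2 · Compound dosing – single-point 20 µM compound, 1% DMSO · Read-out – GFP/RFP fluorescence ratio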
PREPL inhibitor: inhibitors of human prolyl oligopeptidase-like enzyme PREPL | Q4J6C6 | recombinant PREPL, fluorescence polarization activity-based probe | inhibition, % at 5.96 µM | hit rate 0.68% among 320,000 | AID 2751; in the data active = inhibition above about 43%
Target sequence (Q4J6C6 whole entry, looked up): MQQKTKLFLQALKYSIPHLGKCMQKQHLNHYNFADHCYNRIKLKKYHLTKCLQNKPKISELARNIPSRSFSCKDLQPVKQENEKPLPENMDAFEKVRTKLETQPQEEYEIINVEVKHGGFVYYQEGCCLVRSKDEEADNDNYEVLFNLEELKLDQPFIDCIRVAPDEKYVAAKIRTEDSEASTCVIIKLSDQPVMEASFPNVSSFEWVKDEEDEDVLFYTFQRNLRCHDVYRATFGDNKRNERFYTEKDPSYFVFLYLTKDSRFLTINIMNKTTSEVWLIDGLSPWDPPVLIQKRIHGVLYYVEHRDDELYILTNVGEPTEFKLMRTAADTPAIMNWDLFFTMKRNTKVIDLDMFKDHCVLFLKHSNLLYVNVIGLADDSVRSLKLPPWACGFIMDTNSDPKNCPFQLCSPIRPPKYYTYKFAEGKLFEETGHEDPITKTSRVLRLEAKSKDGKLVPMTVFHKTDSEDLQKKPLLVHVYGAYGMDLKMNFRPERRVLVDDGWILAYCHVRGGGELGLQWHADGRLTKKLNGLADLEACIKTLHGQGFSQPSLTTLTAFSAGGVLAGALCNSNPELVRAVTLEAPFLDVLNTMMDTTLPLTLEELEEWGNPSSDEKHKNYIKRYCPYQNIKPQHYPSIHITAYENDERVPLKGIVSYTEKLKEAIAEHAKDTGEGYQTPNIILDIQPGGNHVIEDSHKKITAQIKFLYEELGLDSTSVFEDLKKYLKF
E coli Lon inh: inhibits E. coli Lon protease. P0A9M0. purified E. coli Lon protease, fluorescence polarization. hit rate 0.42% among 360,000. AID 602123. inhibition, % at 7.94 µM; in the data active = inhibition above about 13%, passing the limit was not always enough
SKN-1 inh: inhibitors of C. elegans SKN-1; C. elegans VP596 Pgst-4::GFP/RFP ratio, acrylamide-induced, 24 h; inhibition, % at 21.8 µM; hit rate 0.49% among 360,000; AID 624304;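 active = interference check ratio from 0.5 to 1.5 plus GFP to RFP signal ratio inhibition reaching or exceeding a fixed threshold, cut at about 30% in these data, passing the limit was not always enough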
hiPSC survival: enhancers of human iPSC single-cell survival; hiPSC single-cell survival, ATPlite luminescence; 100% = ROCK inhibitor wells, 0% = DMSO; survival enhancement, % at 20 µM; hit rate 0.044% among 360,000; in the data active = survival enhancement above about 18%;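 also: cells exposed to compounds for 16 hours before the ATP read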
Tb MetRS inh: Trypanosoma brucei MetRS inhibition; purified T. brucei MetRS, ATP depletion, Kinase-Glo luminescence; inhibition, % at 11.9 µM; hit rate 0.4% among 360,000;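 active = inhibition above a per-plate cutoff of the control wells' mean inhibition plus 3 SD, cut at about 5.5% in these data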
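assay system = parasite MetRS enzyme | timing = 15 min preincubation, 2 h reaction, all 25 °C | evaluation = percent inhibition relative to median high and low control wells | medium = HEPES buffer containing pyrophosphatase, BSA, spermine, DTT | compound = single dose, 11.9 µM final nominal, 0.9% final DMSO | detection = Kinase-Glo luminescence, ATP depletion format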
Each line names hits and unclear results; the compound was inactive in the other large screens.

CN1CCN(Cc2cc(COCc3ccccc3)c3cccnc3c2O)CC1	PREPL inhibitor 47
CC(c1nc2ccccc2n1Cc1ccccc1)n1c(-c2cnccn2)nc2ccccc21 (centres undefined)	none (no result: PREPL inhibitor, E coli Lon inh, hiPSC survival)
O=C(Cc1ccc(F)cc1)Nc1cc(S(=O)(=O)N2CCOCC2)ccc1N1CCCCC1	none (no result: PREPL inhibitor)
N/C(=N\OC(=O)c1ccc(Cl)c(Cl)c1)c1ccccn1	SKN-1 inh 35.0
Cn1c(NCCc2ccccc2)cc(=O)n(C)c1=O	none
CC1CCc2nc(NC(=O)C3CC3)sc2C1 (centres undefined)	none
COc1ccc(OC)c(C(=O)C2COC(=O)C2)c1 (centres undefined)	SKN-1 inh 36.7
COc1ccc(CC(=O)N2CCCC(C)C2)cc1 (centres undefined)	SKN-1 inh 37
O=[N+]([O-])c1cccc(-c2c(-c3ccccc3)ncc3cc(F)ccc23)c1	SKN-1 inh 37.1
Cc1ccc(C)c(-n2c(CNC(=O)c3ccco3)nnc2SCC(=O)N2CCc3ccccc32)c1	SKN-1 inh 39.0
Cn1c(=O)c2ncn(CC(=O)Nc3ccc4c5c(cccc35)CC4)c2n(C)c1=O	SKN-1 inh 41.9
CCCCOc1ccc(OCCNC(=O)c2ccco2)cc1	none
O=C1CN(C(=O)c2ccc(Br)o2)C(c2ccccc2)c2cc(Br)ccc2N1 (centres undefined)	SKN-1 inh 58.9
C=CCn1c(N)c(C(=O)Nc2ccc(C)c(C)c2)c2nc3ccccc3nc21	SKN-1 inh 39.8
O=C(CSc1nc(O)cc(=O)[nH]1)Nc1ccc2c(c1)CCC2	SKN-1 inh 46
Cc1cc2n(n1)C(c1ccccc1)CC(c1ccc(Br)cc1)=N2 (centres undefined)	E coli Lon inh 60.1
CC(C)(C)OC(=O)N[C@@H](Cc1ccccc1)C(=O)N1CCC(C(=O)NCC(=O)O)CC1	none
Cc1ccc(OCCCCn2cnc3ccccc32)c(C)c1	SKN-1 inh 44
O=C(Nc1cccnc1Cl)c1cccnc1Cl	hiPSC survival 23
COC(=O)C1CCN(C(=O)/C=C/c2ccc3c(c2)OCO3)CC1	none
N#Cc1ccccc1OCC(O)CS(=O)(=O)c1ccccc1 (centres undefined)	SKN-1 inh 53.2
Fc1cccc(-c2cc3nc4c(c(N5CCC6(CC5)OCCO6)n3n2)CCCC4)c1	none
CCCCCC(=O)Nc1cccc(C2=NOC3(C2)C[C@@H](C(N)=O)N(C(=O)Cc2ccc([N+](=O)[O-])cc2)C3)c1 (some centres undefined)	none
CNC(=O)c1c(NC(=O)c2ccc(N3C(=O)CCC3=O)cc2)sc2c1CCC(C)C2 (centres undefined)	SKN-1 inh 41
O=C(CSc1nc(O)cc(=O)n1-c1ccccc1)Nc1nc2ccccc2s1	none
Cc1ccc(CSc2nc3c(c(N(C)C)n2)CCCC3)cc1	none
COc1cccc(CNc2nc3cc(-c4cccc(C(F)(F)F)c4)sc3c(=O)n2C)c1	none (no result: PREPL inhibitor)
O=c1c2ccccc2ncn1-c1ccc(Cl)cc1Cl	SKN-1 inh 35
Clc1ccc(C=Cc2ccccn2)c(Cl)c1	SKN-1 inh 84.9 (no result: PREPL inhibitor)
COc1ccc2c(c1)sc1nc(-c3ccccc3)cn12	SKN-1 inh 37.2
O=C(OCC(=O)c1ccc[nH]1)c1ccc(Br)cc1	none
Clc1ccc(-c2nnc(-c3ccccc3)c(N3CCSCC3)n2)cc1	SKN-1 inh 38.2
CCOC(=O)c1cccc(NS(=O)(=O)c2cnc[nH]2)c1	none
COc1ccc(NC(=O)c2cc(C3CCCCN3C(=O)c3ccc4c(c3)CCO4)on2)c(C)c1 (centres undefined)	none (no result: PREPL inhibitor)
CCCc1nn(C)c(C(=O)Nc2cccc(C)c2)c1Cl	none
N/C(=N\OC(=O)c1ccc(Cl)cc1)c1ccccn1	none
COc1ccc(C2=NN(C(=O)c3ccccc3)C(c3ccc(OC)c(OC)c3)C2)c(OC(C)=O)c1 (centres undefined)	none
CCc1nc2ccc(C(=O)N3CCN(S(=O)(=O)CC)CC3)cn2c1N(CC)CCN(C)C	none (no result: PREPL inhibitor)
O=C(NCc1ccco1)c1sc2cc(Cl)ccc2c1Cl	SKN-1 inh 38
COCCn1c(SCCCC(=O)c2ccc(Br)cc2)nnc1-c1ccncc1	none
S=C(N/N=C/c1ccccc1Cl)Nc1ccccc1	none
CCCC(C(=O)NCC1CCCO1)N(Cc1ccccc1)C(=O)CNS(=O)(=O)c1ccccc1 (centres undefined)	SKN-1 inh 41.9
Cc1c(Cl)cccc1NC(=O)CNC(=O)c1cn(-c2ccccc2)nc1-c1cccnc1	Tb MetRS inh 30.7
COC(=O)C12OCC34C(CC5C(C)=C(O)C(=O)CC5(C)C3C(O)C1O)OC(=O)C(OC(=O)C=C(C)C)C24 (centres undefined)	SKN-1 inh 40.9 (no result: PREPL inhibitor)
CCC(C)c1ccc(NC(=S)NCc2cccnc2)cc1 (centres undefined)	none
O=C(CSc1nnc(Cc2cc(=O)[nH]c(=O)[nH]2)n1-c1ccc(Cl)cc1)NCC1CCCO1 (centres undefined)	E coli Lon inh 21.6
CCN1C/C(=C/c2cccc([N+](=O)[O-])c2)C(=O)/C(=C/c2cccc([N+](=O)[O-])c2)C1	hiPSC survival 38.4 (no result: MT1-MMP act inh)
Cc1cccc(N2C(=O)C(O)=C(C(=O)c3cccs3)C2c2ccc(C(C)C)cc2)n1 (centres undefined)	none
NC(=S)Nc1cc(Cl)cc(Cl)c1	none
CC(=O)C1=C(C)OC(N)=C(C#N)C1c1ccco1 (centres undefined)	SKN-1 inh 37.1
C[C@@H]1CCCCO[C@@H](CN(C)S(=O)(=O)c2cccs2)[C@@H](C)CN([C@H](C)CO)C(=O)c2cc(NS(=O)(=O)c3ccccc3)ccc2O1	hiPSC survival 22 (no result: PREPL inhibitor)
O=C(c1cccs1)N1CCN(c2ccccc2)CC1	none
COc1cccc(C2=CC(c3ccc(N(C)C)cc3)n3ncnc3N2)c1 (centres undefined)	PREPL inhibitor 63 (no result: MT1-MMP act inh, E coli Lon inh, SKN-1 inh, hiPSC survival, Tb MetRS inh)
CCOC(=O)C1=C(Nc2ccc(OC)cc2)OCC1=O	none
COCCCNC(=O)COc1ccc2oc3c(c2c1)CCCC3	SKN-1 inh 36.0
C/C=C/c1cccc(-c2nc(C(=O)NC3CCCC3)cc3c2[C@@H](CCO)N(S(=O)C(C)(C)C)C3)c1 (some centres undefined)	none (no result: PREPL inhibitor)
CCn1c(CSc2nnc(-c3ccncc3)n2CCOC)nc2cc(C(=O)O)ccc21	SKN-1 inh 38.2
Cc1cc2cc(CCNC(=O)c3ccc(C)c([N+](=O)[O-])c3)c(=O)[nH]c2cc1C	none
COCCN1C(=O)CC(NNC(=O)c2ccc(S(=O)(=O)N3CCCC3)cc2)C1=O (centres undefined)	SKN-1 inh 100.6
CS(=O)c1ccccc1-c1nc(-c2cc(C(F)(F)F)cc(C(F)(F)F)c2)no1 (centres undefined)	none
CCCOC(=O)C1NC(=O)N2C(C(=O)OCCC)C(C)(C)S[C@H]12 (some centres undefined)	hiPSC survival 22.8
CCOc1ccc(C(=O)Nc2nncs2)cc1OCC	none
N#C/C(=N/Nc1ccc(OC(F)(F)F)cc1)C(N)=S	SKN-1 inh 54.5
